The values below come from ChEMBL document CHEMBL1126974, “The effect of NMeTyr5 substitution in luteinizing hormone-releasing hormone antagonists” (J Med Chem, 1993).

The nature of data set [1]: Solubility was determined in 5% dextrose, pH 4.5. The format is physicochemical. In short, it runs like this: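 Solubility measured in 5% dextrose at pH 4.5, reported in mg/mL; some peptides measured as TFA salts, others as acetate salts.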
The target in data set [2] is T1, Gonadotropin-releasing hormone receptor (Rattus norvegicus, UniProt P30969).
T1 sequence (P30969 whole entry): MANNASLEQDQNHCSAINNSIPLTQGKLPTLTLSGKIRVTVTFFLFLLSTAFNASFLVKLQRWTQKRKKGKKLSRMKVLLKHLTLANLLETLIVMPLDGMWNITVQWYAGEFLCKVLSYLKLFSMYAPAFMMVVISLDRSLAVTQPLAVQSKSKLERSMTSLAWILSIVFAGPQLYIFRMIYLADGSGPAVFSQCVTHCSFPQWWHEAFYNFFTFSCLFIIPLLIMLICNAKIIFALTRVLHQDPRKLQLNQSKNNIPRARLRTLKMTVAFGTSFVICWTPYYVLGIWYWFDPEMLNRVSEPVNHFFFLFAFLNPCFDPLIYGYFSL
Description: The negative logarithm of the concentration of antagonist that inhibits 50% of the binding of 125 I-labeled leuprolide to the rat pituitary LHRH receptor. In outline:
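Competition binding to rat pituitary LHRH receptor with 125I-labeled leuprolide as radioligand; compounds dissolved in 10 mmol Tris buffer pH 7.4. Concentration inhibiting 50% of tracer binding determined and expressed as its negative logarithm (pKi). TFA salts unless indicated.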

Data set [3] is filed under the species Rattus norvegicus. Description: The negative logarithm of the concentration of the antagonist that requires 2-fold higher concentration of the agonist to release LH from cultured rat pituitary cells. The format is functional, cell-based. Conditions: Pituitary gland cell, read-out: pA2 (converted). In outline: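 Cultured rat pituitary cells stimulated with LHRH agonist in presence of antagonist dissolved in 10 mmol Tris buffer pH 7.4; LH release measured. pA2 taken as negative log of antagonist concentration requiring 2-fold higher agonist concentration for LH release.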

Data set [4] is filed under the species Rattus norvegicus. Description: Effective dose of the antagonist that gives 50% of the maximal release of histamine from rat peritoneal mast cells. The class given is functional. As to conditions: read-out: ED50 (the source's name). In short, it runs like this:
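Mast cells from rat peritoneum; compounds dissolved in 5.6 mM glucose, 0.1% BSA in Dulbecco phosphate-buffered saline pH 7.4. Released histamine quantified by RIA kit; value is dose giving 50% of maximal histamine release, in µg/mL. Tested as TFA salts unless indicated.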

Each structure is given as a SMILES string. Converted amounts (≈) assume the structure as drawn. Non-standard residues stand in square brackets, D forms with d. Residues, ends and D or L forms follow the SMILES beside them. *: point of attachment. dNva(5-oxo-5-(4-MeOPh)) = COc1ccc(C(=O)CC[C@@H](N)C(=O)O)cc1; dPhe(4-Cl) = N[C@H](Cc1ccc(Cl)cc1)C(=O)O; d2Nal = N[C@H](Cc1ccc2ccccc2c1)C(=O)O; Lys(iPr) = CC(C)NCCCC[C@H](N)C(=O)O; NMeY = CN[C@@H](Cc1ccc(O)cc1)C(=O)O; dBta = N[C@H](Cc1csc2ccccc12)C(=O)O; dCit = NC(=O)NCCC[C@@H](N)C(=O)O; d3Pal = N[C@H](Cc1cccnc1)C(=O)O; Nicotinoyl = O=C(c1cccnc1)*

In general, solubility refers to the dissolved amount per volume that the medium holds. High values mean a readily soluble substance, low ones a poorly soluble substance. A word on the Ki: it is the equilibrium dissociation constant of an inhibitor or competing ligand from its target. `CC(=O)N[C@H](Cc1ccc(Cl)cc1)C(=O)N[C@H](Cc1ccc(Cl)cc1)C(=O)N[C@H](Cc1csc2ccccc12)C(=O)N[C@@H](CO)C(=O)N[C@@H](Cc1ccc(O)cc1)C(=O)N[C@H](CCCCN)C(=O)N[C@@H](CC(C)C)C(=O)N[C@@H](CCCN=C(N)N)C(=O)N1CCC[C@H]1C(=O)N[C@H](C)C(N)=O` [listing 1 of 2 here] had a solubility in data set [1] of less than 100 µg/mL. This molecule also showed an inhibitory constant (Ki) in data set [2] of 0.0331 nM. In addition, the Kb in the data set filed under Rattus norvegicus [3] is 0.00646 nM.

As for `CC(=O)N[C@H](Cc1ccc(Cl)cc1)C(=O)N[C@H](Cc1ccc(Cl)cc1)C(=O)N[C@H](Cc1csc2ccccc12)C(=O)N[C@@H](CO)C(=O)N[C@@H](Cc1ccc(O)cc1)C(=O)N[C@H](CCCCN)C(=O)N[C@@H](CC(C)C)C(=O)N[C@@H](CCCN=C(N)N)C(=O)N1CCC[C@H]1C(=O)N[C@H](C)C(N)=O` [listing 2 of 2 here], the EC50 in the data set filed under Rattus norvegicus [4] is 0.62 µg/mL (≈ 0.43 µM).

`CC(=O)N[C@H](Cc1ccc2ccccc2c1)C(=O)N[C@H](Cc1ccc(Cl)cc1)C(=O)N[C@H](Cc1cccnc1)C(=O)N[C@@H](CO)C(=O)N(C)[C@@H](Cc1ccc(O)cc1)C(=O)N[C@H](CCCNC(N)=O)C(=O)N[C@@H](CC(C)C)C(=O)N[C@@H](CCCN=C(N)N)C(=O)N1CCC[C@H]1C(=O)N[C@H](C)C(N)=O` [listing 1 of 2 here] came in with a solubility in data set [1] of 12000 µg/mL (≈ 8300 µM). Besides, affinity in data set [2] was put at a Ki of 0.0135 nM. In the data set listed under Rattus norvegicus [3], the Kb is 0.0158 nM.

`CC(=O)N[C@H](Cc1ccc2ccccc2c1)C(=O)N[C@H](Cc1ccc(Cl)cc1)C(=O)N[C@H](Cc1cccnc1)C(=O)N[C@@H](CO)C(=O)N(C)[C@@H](Cc1ccc(O)cc1)C(=O)N[C@H](CCCNC(N)=O)C(=O)N[C@@H](CC(C)C)C(=O)N[C@@H](CCCN=C(N)N)C(=O)N1CCC[C@H]1C(=O)N[C@H](C)C(N)=O` [listing 2 of 2 here]: the EC50 in the data set listed under Rattus norvegicus [4] is 1.65 µg/mL (≈ 1.14 µM).

`CC(=O)N[C@H](Cc1ccc2ccccc2c1)C(=O)N[C@H](Cc1ccc(Cl)cc1)C(=O)N[C@H](Cc1cccnc1)C(=O)N[C@@H](CO)C(=O)N[C@@H](CCCCNC(=O)c1cccnc1)C(=O)N[C@H](CCCCNC(=O)c1cccnc1)C(=O)N[C@@H](CC(C)C)C(=O)N[C@@H](CCCCNC(C)C)C(=O)N1CCC[C@H]1C(=O)N[C@H](C)C(N)=O` (Ac-[d2Nal][dPhe(4-Cl)][d3Pal]SK(Nicotinoyl)[dK](Nicotinoyl)L[Lys(iPr)]P[dA]-NH2) [listing 1 of 2 here] yielded a solubility in data set [1] of 1100 µg/mL (≈ 691 µM). This molecule also gave an inhibition constant Ki in data set [2] of 0.0617 nM. Also, the Kb in the data set listed under Rattus norvegicus [3] is 0.0234 nM.

As for `CC(=O)N[C@H](Cc1ccc2ccccc2c1)C(=O)N[C@H](Cc1ccc(Cl)cc1)C(=O)N[C@H](Cc1cccnc1)C(=O)N[C@@H](CO)C(=O)N[C@@H](CCCCNC(=O)c1cccnc1)C(=O)N[C@H](CCCCNC(=O)c1cccnc1)C(=O)N[C@@H](CC(C)C)C(=O)N[C@@H](CCCCNC(C)C)C(=O)N1CCC[C@H]1C(=O)N[C@H](C)C(N)=O` (Ac-[d2Nal][dPhe(4-Cl)][d3Pal]SK(Nicotinoyl)[dK](Nicotinoyl)L[Lys(iPr)]P[dA]-NH2) [listing 2 of 2 here], the EC50 in the data set filed under Rattus norvegicus [4] is 261 µg/mL (≈ 164 µM).

`COc1ccc(C(=O)CC[C@@H](NC(=O)[C@H](CCCN=C(N)N)NC(=O)[C@H](CO)NC(=O)[C@@H](Cc2cccnc2)NC(=O)[C@@H](Cc2ccc(Cl)cc2)NC(=O)[C@@H](Cc2ccc3ccccc3c2)NC(C)=O)C(=O)N[C@@H](CC(C)C)C(=O)N[C@@H](CCCN=C(N)N)C(=O)N2CCC[C@H]2C(=O)N[C@H](C)C(N)=O)cc1` (Ac-[d2Nal][dPhe(4-Cl)][d3Pal]SR[dNva(5-oxo-5-(4-MeOPh))]LRP[dA]-NH2) [listing 1 of 2 here] had a Ki in data set [2] of 0.0525 nM. In the data set filed under Rattus norvegicus [3], the Kb was 0.00871 nM.

`COc1ccc(C(=O)CC[C@@H](NC(=O)[C@H](CCCN=C(N)N)NC(=O)[C@H](CO)NC(=O)[C@@H](Cc2cccnc2)NC(=O)[C@@H](Cc2ccc(Cl)cc2)NC(=O)[C@@H](Cc2ccc3ccccc3c2)NC(C)=O)C(=O)N[C@@H](CC(C)C)C(=O)N[C@@H](CCCN=C(N)N)C(=O)N2CCC[C@H]2C(=O)N[C@H](C)C(N)=O)cc1` (Ac-[d2Nal][dPhe(4-Cl)][d3Pal]SR[dNva(5-oxo-5-(4-MeOPh))]LRP[dA]-NH2) [listing 2 of 2 here]: the EC50 in the data set filed under Rattus norvegicus [4] came out at 1.11 µg/mL (≈ 0.747 µM).

For `CC(=O)N[C@H](Cc1ccc2ccccc2c1)C(=O)N[C@H](Cc1ccc(Cl)cc1)C(=O)N[C@H](Cc1cccnc1)C(=O)N[C@@H](CO)C(=O)N[C@@H](Cc1ccc(O)cc1)C(=O)N[C@H](CCCNC(N)=O)C(=O)N[C@@H](CC(C)C)C(=O)N[C@@H](CCCN=C(N)N)C(=O)N1CCC[C@H]1C(=O)N[C@H](C)C(N)=O` (Ac-[d2Nal][dPhe(4-Cl)][d3Pal]SY[dCit]LRP[dA]-NH2) [listing 1 of 2 here], the Kb in the data set listed under Rattus norvegicus [3] is 0.0355 nM.

Consider `CC(=O)N[C@H](Cc1ccc2ccccc2c1)C(=O)N[C@H](Cc1ccc(Cl)cc1)C(=O)N[C@H](Cc1cccnc1)C(=O)N[C@@H](CO)C(=O)N[C@@H](Cc1ccc(O)cc1)C(=O)N[C@H](CCCNC(N)=O)C(=O)N[C@@H](CC(C)C)C(=O)N[C@@H](CCCNC(=N)N)C(=O)N1CCC[C@H]1C(=O)N[C@H](C)C(N)=O` (Ac-[d2Nal][dPhe(4-Cl)][d3Pal]SY[dCit]LRP[dA]-NH2), for which the solubility in data set [1] was less than 1000 µg/mL. Also, the Ki in data set [2] was 0.117 nM.

Take `CC(=O)N[C@H](Cc1ccc2ccccc2c1)C(=O)N[C@H](Cc1ccc(Cl)cc1)C(=O)N[C@H](Cc1cccnc1)C(=O)N[C@@H](CO)C(=O)N[C@@H](Cc1ccc(O)cc1)C(=O)N[C@H](CCCNC(N)=O)C(=O)N[C@@H](CC(C)C)C(=O)N[C@@H](CCCN=C(N)N)C(=O)N1CCC[C@H]1C(=O)N[C@H](C)C(N)=O` (Ac-[d2Nal][dPhe(4-Cl)][d3Pal]SY[dCit]LRP[dA]-NH2) [listing 2 of 2 here]: the EC50 in the data set listed under Rattus norvegicus [4] was determined as 1.11 µg/mL (≈ 0.776 µM).

In data set [1], `CC(=O)N[C@H](Cc1ccc2ccccc2c1)C(=O)N[C@H](Cc1ccc(Cl)cc1)C(=O)N[C@H](Cc1cccnc1)C(=O)N[C@@H](CO)C(=O)N(C)[C@@H](Cc1ccc(O)cc1)C(=O)N[C@H](CCCCNC(=O)c1cccnc1)C(=O)N[C@@H](CC(C)C)C(=O)N[C@@H](CCCCNC(C)C)C(=O)N1CCC[C@H]1C(=O)N[C@H](C)C(N)=O` (Ac-[d2Nal][dPhe(4-Cl)][d3Pal]S[NMeY][dK](Nicotinoyl)L[Lys(iPr)]P[dA]-NH2) [listing 1 of 2 here] yielded a solubility of more than 20000 µg/mL. The Kb in the data set listed under Rattus norvegicus [3] was 0.00589 nM.

Take `CC(=O)N[C@H](Cc1ccc2ccccc2c1)C(=O)N[C@H](Cc1ccc(Cl)cc1)C(=O)N[C@H](Cc1cccnc1)C(=O)N[C@@H](CO)C(=O)N(C)[C@@H](Cc1ccc(O)cc1)C(=O)N[C@H](CCCCNC(=O)c1cccnc1)C(=O)N[C@@H](CC(C)C)C(=O)N[C@@H](CCCCNC(C)C)C(=O)N1CCC[C@H]1C(=O)N[C@H](C)C(N)=O` (Ac-[d2Nal][dPhe(4-Cl)][d3Pal]S[NMeY][dK](Nicotinoyl)L[Lys(iPr)]P[dA]-NH2) [listing 2 of 2 here]: the EC50 in the data set filed under Rattus norvegicus [4] worked out at 10 µg/mL (≈ 6.51 µM).

In turn, `CC(=O)N[C@H](Cc1ccc(Cl)cc1)C(=O)N[C@H](Cc1ccc(Cl)cc1)C(=O)N[C@H](Cc1csc2ccccc12)C(=O)N[C@@H](CO)C(=O)N(C)[C@@H](Cc1ccc(O)cc1)C(=O)N[C@H](CCCCN)C(=O)N[C@@H](CC(C)C)C(=O)N[C@@H](CCCN=C(N)N)C(=O)N1CCC[C@H]1C(=O)N[C@H](C)C(N)=O` (Ac-[dPhe(4-Cl)][dPhe(4-Cl)][dBta]S[NMeY][dK]LRP[dA]-NH2) [listing 1 of 2 here] gave a solubility in data set [1] of more than 25000 µg/mL. For the same molecule, in data set [2], the affinity corresponds to a Ki of 0.0234 nM. Besides, the Kb in the data set listed under Rattus norvegicus [3] was 0.00501 nM.

Consider `CC(=O)N[C@H](Cc1ccc(Cl)cc1)C(=O)N[C@H](Cc1ccc(Cl)cc1)C(=O)N[C@H](Cc1csc2ccccc12)C(=O)N[C@@H](CO)C(=O)N(C)[C@@H](Cc1ccc(O)cc1)C(=O)N[C@H](CCCCN)C(=O)N[C@@H](CC(C)C)C(=O)N[C@@H](CCCN=C(N)N)C(=O)N1CCC[C@H]1C(=O)N[C@H](C)C(N)=O` (Ac-[dPhe(4-Cl)][dPhe(4-Cl)][dBta]S[NMeY][dK]LRP[dA]-NH2) [listing 2 of 2 here], for which the EC50 in the data set filed under Rattus norvegicus [4] is less than 0.5 µg/mL.
